{"source": "ChEMBL document CHEMBL4007469", "about": "“Design and synthesis of dalbergin analogues and evaluation of anti-osteoporotic activity” (Bioorg Med Chem Lett, 2017)", "key": {"[1]": {"test_system": "Mus musculus", "test": "Osteogenic activity in Balb/c mouse drill-hole fracture model assessed as trabecular thickness at 1 mg/kg, po qd via gavage for 21 days by micro-CT method (reference value: 0.111 +/- 0.006 millimeter)"}, "[2]": {"test_system": "Mus musculus", "test": "In vivo induction of osteogenesis in Balb/c mouse assessed as bone formation at 5 mg/kg/day, sc over calvarial surface for 5 consecutive days by hematoxylin and eosin staining based fluorescence microscopic method", "format": "functional, organism-based", "outline": "(§1)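 Three-week-old Balb/c mice (3 per group) injected subcutaneously over the calvarial surface daily for 5 consecutive days at 0.1, 0.5, 1 and 5 mg/kg/day. Calvaria fixed in 4% formaldehyde, paraffin-embedded, H&E-stained; tetracycline and calcein (20 mg/kg each, ip) given for MAR/BFR histomorphometry; calvarial mRNA by RT-PCR. Mean ± SE, three independent experiments, versus untreated.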"}, "[3]": {"test_system": "Mus musculus", "test": "In vivo induction of osteogenesis in Balb/c mouse assessed as increase in COL1 mRNA level in calvaria at 1 mg/kg/day, sc over calvarial surface for 5 consecutive days by RT-PCR method relative to control", "format": "functional", "outline": "as §1"}, "[4]": {"test_system": "Mus musculus", "test": "Estrogenic effect in uterine of ovariectomized postmenopausal Balb/c mouse model assessed as luminal area at 1 mg/kg, po qd via gavage for 6 weeks (reference value: 57.5 +/- 1.19 um2)", "format": "ADME, organism-based", "settings": "in vivo, 1008 h"}, "[5]": {"test_system": "Mus musculus", "test": "In vivo induction of osteogenesis in Balb/c mouse assessed as bone formation at 0.5 to 1 mg/kg/day, sc over calvarial surface for 5 consecutive days", "format": "functional, organism-based", "outline": "as §1"}, "[6]": {"test_system": "Mus musculus", "test": "Anti-osteoporotic activity in ovariectomized postmenopausal Balb/c mouse model assessed as femur bone breaking strength by measuring stiffness at 1 mg/kg, po qd via gavage for 6 weeks by micro CT-scan analysis (reference value: 34.3 +/- 1.84 N/mm)", "format": "functional", "outline": "(§2)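 Female Balb/c mice, 8 weeks old, ovariectomized, 6 weeks osteopenia development, then 1.0 mg/kg/day or gum acacia vehicle by oral gavage once daily for 6 weeks (sham, OVx and treated groups). Bones collected after sacrifice for micro-CT of trabecular microarchitecture (BV/TV, Tb.N, Tb.Th, Tb.Sp, SMI) and biomechanical testing of femur and vertebrae (energy, stiffness); mean ± SE versus OVx.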"}, "[7]": {"test_system": "Mus musculus", "test": "In vivo induction of osteogenesis in Balb/c mouse assessed as increase in Runx2 mRNA level in calvaria at 1 mg/kg/day, sc over calvarial surface for 5 consecutive days by RT-PCR method relative to control", "format": "functional", "outline": "as §1"}, "[8]": {"test_system": "Mus musculus", "test": "Decrease in osteocalcin level in serum of ovariectomized postmenopausal Balb/c mouse model at 1 mg/kg, po qd via gavage for 6 weeks by ELISA", "format": "functional, organism-based", "outline": "(§3)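 Eight-week-old female Balb/c mice, ovariectomized and left 6 weeks for osteopenia to develop; groups sham+vehicle, OVx+vehicle, OVx+1.0 mg/kg/day, dosed once daily by oral gavage for 6 weeks in gum acacia/distilled water vehicle. Mice kept at 21°C, 12 h light/dark, chow and water ad libitum. Femoral bone mRNA or serum measured after sacrifice; mean ± SE versus OVx group.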"}, "[9]": {"test_system": "Mus musculus", "test": "Osteogenic activity in Balb/c mouse drill-hole fracture model assessed as increase in BMP4 mRNA level at 1 mg/kg, po qd via gavage for 21 days by RT-PCR method"}, "[10]": {"test_system": "Mus musculus", "test": "Anti-osteoporotic activity in ovariectomized postmenopausal Balb/c mouse model assessed as increase in ALP gene expression in femur bone at 1 mg/kg, po qd via gavage for 6 weeks by RT-PCR method", "format": "functional, organism-based", "outline": "as §3"}, "[11]": {"test_system": "Mus musculus", "test": "Estrogenic effect in uterine of ovariectomized postmenopausal Balb/c mouse model assessed as total uterine area at 1 mg/kg, po qd via gavage for 6 weeks (reference value: 837.2 +/- 36.09 um2)", "format": "ADME, organism-based", "settings": "in vivo, 1008 h"}, "[12]": {"test_system": "Mus musculus", "test": "Anti-osteoporotic activity in ovariectomized postmenopausal Balb/c mouse model assessed as decrease in RANK mRNA expression at 1 mg/kg, po qd via gavage for 6 weeks by RT-PCR method", "format": "functional, organism-based", "outline": "as §3"}, "[13]": {"test_system": "Calvarial cell", "test": "Induction of mineralization in mouse calvarial cells assessed as calcium nodule formation at Emax incubated for 12 days by alizarin red-S staining based spectrophotometric method", "format": "functional", "outline": "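Primary mouse calvarial osteoblasts treated with or without compound for 12 days, fixed in 4% formaldehyde, stained with alizarin red-S, and the stain extracted and quantified by the acetic acid method.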"}, "[14]": {"test_system": "Mus musculus", "test": "Anti-osteoporotic activity in ovariectomized postmenopausal Balb/c mouse model assessed as increase in COL1 gene expression in femur bone at 1 mg/kg, po qd via gavage for 6 weeks by RT-PCR method", "format": "functional, organism-based", "outline": "as §3"}, "[15]": {"test": "Induction of osteoblast differentiation in mouse calvarial cells assessed as increase in BMP2 mRNA expression at 1 pM after 24 hrs by qRT-PCR method relative to control", "format": "functional, Calvarial cell", "outline": "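Mouse calvarial osteoblasts exposed to 1 pM for 24 h; BMP2, RunX2 and COL1 mRNA by quantitative PCR with GAPDH as internal control. Mean ± SE of three independent experiments versus untreated cells.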"}, "[16]": {"test_system": "Mus musculus", "test": "Estrogenic effect in uterine of ovariectomized postmenopausal Balb/c mouse model assessed as luminal epithelial height at 1 mg/kg, po qd via gavage for 6 weeks (reference value: 0.55 +/- 0.03 umeter)", "format": "ADME, organism-based", "settings": "in vivo, 1008 h"}, "[17]": {"test_system": "Mus musculus", "test": "In vivo induction of osteogenesis in Balb/c mouse assessed as increase in bone formation rate in calvaria at 0.1 to 1 mg/kg/day, sc over calvarial surface for 5 consecutive days by fluorochromes tetracycline and calcein labeling based histomorphometric analysis", "format": "functional, organism-based", "outline": "as §1"}, "[18]": {"test_system": "Mus musculus", "test": "Osteogenic activity in Balb/c mouse drill-hole fracture model assessed as increase in Runx2 mRNA level at 1 mg/kg, po qd via gavage for 21 days by RT-PCR method"}, "[19]": {"test_system": "Mus musculus", "test": "Anti-osteoporotic activity in ovariectomized postmenopausal Balb/c mouse model assessed as increase in BMP2 gene expression in femur bone at 1 mg/kg, po qd via gavage for 6 weeks by RT-PCR method", "format": "functional, organism-based", "outline": "as §3"}, "[20]": {"test_system": "Mus musculus", "test": "Anti-osteoporotic activity in ovariectomized postmenopausal Balb/c mouse model assessed as trabecular bone formation by measuring increase in bone volume fraction at 1 mg/kg, po qd via gavage for 6 weeks by micro CT-scan analysis relative to control", "format": "functional", "outline": "as §2"}, "[21]": {"test_system": "Mus musculus", "test": "Anti-osteoporotic activity in ovariectomized postmenopausal Balb/c mouse model assessed as induction of femur bone marrow cell mineralization at 1 mg/kg, po qd via gavage for 6 weeks measured on day 21 post dose by alizarin red-S staining based assay relative to control", "format": "functional", "outline": "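Ovariectomized 8-week-old female Balb/c mice given 1.0 mg/kg/day orally by gavage for 6 weeks; bone marrow cells then cultured ex vivo. ALP activity read at 405 nm; mineralized nodules stained with Alizarin Red at day 21 of culture. Mean ± SE versus OVx group.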"}, "[22]": {"test": "Induction of osteoblast differentiation in mouse calvarial cells assessed as compound concentration required for maximum increase in ALP activity using PNPP as substrate after 48 hrs", "format": "functional, Calvarial cell"}, "[23]": {"test_system": "Mus musculus", "test": "Anti-osteoporotic activity in ovariectomized postmenopausal Balb/c mouse model assessed as increase in OCN gene expression in femur bone at 1 mg/kg, po qd via gavage for 6 weeks by RT-PCR method", "format": "functional, organism-based", "outline": "as §3"}, "[24]": {"test": "Induction of osteoblast differentiation in mouse calvarial cells assessed as increase in ALP activity using PNPP as substrate after 48 hrs", "format": "functional, cell-based", "settings": "Calvarial cell"}}, "note": "Calls of active or inactive are those of the source. No cut-off for these calls is given here.", "data": [{"smiles": "COc1cc2oc(=O)cc(-c3ccccc3)c2cc1OCCCCCN1CCN(C)CC1", "values": [{"measurement": "Activity", "setting": "[1]", "result": 0.166, "unit": "mm"}, {"measurement": "Activity", "setting": "[2]", "result": "inactive"}, {"measurement": "fold change (FC)", "setting": "[3]", "result": 4}, {"measurement": "Activity", "setting": "[4]", "result": 75.75, "unit": "um2"}, {"measurement": "Activity", "setting": "[5]", "result": "Active"}, {"measurement": "Activity", "setting": "[6]", "result": 53.55, "unit": "N/mm"}, {"measurement": "fold change (FC)", "setting": "[7]", "result": 4}, {"measurement": "Activity", "setting": "[8]", "result": "Active"}, {"measurement": "Activity", "setting": "[9]", "result": "Active"}, {"measurement": "Activity", "setting": "[10]", "result": "Active"}, {"measurement": "Activity", "setting": "[11]", "result": 958.6, "unit": "um2"}, {"measurement": "Activity", "setting": "[12]", "result": "Active"}, {"measurement": "Activity", "setting": "[13]", "result": "Active"}, {"measurement": "Activity", "setting": "[14]", "result": "Active"}, {"measurement": "fold change (FC)", "setting": "[15]", "result": 2}, {"measurement": "Activity", "setting": "[16]", "result": 0.66, "unit": "um"}, {"measurement": "Activity", "setting": "[17]", "result": "Active"}, {"measurement": "Activity", "setting": "[18]", "result": "Active"}, {"measurement": "Activity", "setting": "[19]", "result": "Active"}, {"measurement": "fold change (FC)", "setting": "[20]", "result": 1.5}, {"measurement": "Activity", "setting": "[21]", "result": 50, "unit": "%"}, {"measurement": "Concentration giving maximal ALP increase", "setting": "[22]", "result": 1, "unit": "pM"}, {"measurement": "Activity", "setting": "[23]", "result": "Active"}, {"measurement": "EC50", "setting": "[24]", "result": 2300, "unit": "nM"}]}]}
